From ChEMBL document CHEMBL3739335, “Phosphonooxymethyl Prodrug of Triptolide: Synthesis, Physicochemical Characterization, and Efficacy in Human Colon Adenocarcinoma and Ovarian Cancer Xenografts” (J Med Chem, 2015)
The source made the active and inactive calls. The rule behind the calls is not given here.

Tests used:
[1] = tested on: Mus musculus; experiment: Toxicity in athymic nude mouse xenografted with human HT-29 cells assessed as necrosis at 0.9 mg/kg, ip administered 14 days measured post last dose; format: organism-based; details: in vivo, 336 h
Outline: (§1)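 Female athymic nude mice, 7–9 weeks old, received 1.74 × 10^6 HT-29 cells subcutaneously in the right flank in 50% Matrigel/McCoy's 5A. Randomized at 110 mm3, 10 per group. Intraperitoneal dosing in USP saline (0.2 mL) over a 28-day period on the stated schedule. Body weights were taken twice weekly; clinical signs and survival were recorded.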

[2] = tested on: Mus musculus; experiment: Toxicity in athymic nude mouse xenografted with human HT-29 cells assessed as weight gain at 0.9 mg/kg, ip administered 14 days measured post last dose; format: organism-based; details: in vivo, 336 h; outline: as §1
[3] = Chemical stability of the compound in buffer assessed as compound remaining at pH 1 after 24 hrs by HPLC analysis; format: physicochemical; details: read-out: Stability
[4] = tested on: HT-29; experiment: Antitumor activity against human HT-29 cells xenografted in athymic nude mouse at 0.9 mg/kg, ip qd administered for 4 weeks; format: functional, organism-based
Outline: (§2)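 Female athymic nude mice, 7–9 weeks, implanted s.c. on right flank with 1.74 × 10^6 HT-29 cells (ATCC, mycoplasma/rodent-pathogen tested) in 50% Matrigel/50% McCoy's 5A; randomized at mean tumor 110 mm3, 10/group. IP dosing in USP saline, 0.2 mL, over a 28-day treatment period. Tumor volume by caliper (L × W2/2) at least twice weekly, tumor weight at necropsy, survival, body weight.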

[5] = Chemical stability of the compound in buffer assessed as compound remaining at pH 6 after 8 hrs by HPLC analysis; format: physicochemical; details: read-out: Stability
[6] = tested on: Mus musculus; experiment: Toxicity in athymic nude mouse xenografted with human A2780 cells assessed as mortality at 0.6 to 0.9 mg/kg, po administered for 30 days; format: organism-based; details: in vivo, 720 h
Outline: (§3)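 Female athymic nude mice, 7–9 weeks old, received 2.5 × 10^6 A2780 cells subcutaneously in the flank in 50% Matrigel/RPMI 1640. Mice were randomized at a mean tumor volume of 188 mm3, 10 per group. Daily oral gavage in USP saline (0.2 mL) for 30 days, dosed on group-mean body weight. Clinical signs, survival and body weights were recorded.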

[7] = tested on: Mus musculus; experiment: Toxicity in athymic nude mouse xenografted with human A2780 cells assessed as moribund condition at 1.2 mg/kg, po administered for 30 days; format: organism-based; details: in vivo, 720 h; outline: as §3
[8] = tested on: Mus musculus; experiment: Toxicity in athymic nude mouse xenografted with human A2780 cells assessed as anorexia at 1.2 mg/kg, po administered for 30 days; format: organism-based; details: in vivo, 720 h; outline: as §3
[9] = tested on: HT-29; experiment: Antitumor activity against human HT-29 cells xenografted in athymic nude mouse at 0.3 to 0.9 mg/kg, ip qd administered for 28 days; format: functional, organism-based; outline: as §2
[10] = tested on: HT-29; experiment: Antitumor activity against human HT-29 cells xenografted in athymic nude mouse at 0.9 mg/kg, ip qd administered for 2 weeks followed by 3 times per week; format: functional, organism-based; outline: as §2
[11] = tested on: Mus musculus; experiment: Toxicity in athymic nude mouse xenografted with human A2780 cells assessed as morbidity at 0.6 to 0.9 mg/kg, po administered for 30 days; format: organism-based; details: in vivo, 720 h; outline: as §3
[12] = Chemical stability of the compound in buffer assessed as compound remaining at pH 2 after 8 hrs by HPLC analysis; format: physicochemical; details: read-out: Stability
[13] = Chemical stability of the compound in buffer assessed as compound remaining at pH 1 after 1 hr by HPLC analysis; format: physicochemical; details: read-out: Stability
[14] = Chemical stability of the compound in buffer assessed as compound remaining at pH 7.4 after 2 hrs by HPLC analysis; format: physicochemical; details: read-out: Stability
[15] = tested on: Mus musculus; experiment: Toxicity in athymic nude mouse xenografted with human A2780 cells assessed as survival at 0.6 to 0.9 mg/kg, ip administered for 30 days; format: organism-based; details: in vivo, 720 h
Outline: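 Female athymic nude mice, 7–9 weeks old, carried subcutaneous flank A2780 xenografts (2.5 × 10^6 cells in 50% Matrigel). Randomized at 188 mm3 mean tumor volume, 10 per group. Daily intraperitoneal dosing in USP saline (0.2 mL) for 30 days, based on group-mean weight. Survival and clinical signs were monitored.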

[16] = Chemical stability of the compound in buffer assessed as compound remaining at pH 2 after 1 hr by HPLC analysis; format: physicochemical; details: read-out: Stability
[17] = Chemical stability of the compound in buffer assessed as pseudo-first-order rate constant at 70 degC at pH 7.4 by Arrhenius plot analysis; format: physicochemical
[18] = tested on: A2780; experiment: Antitumor activity against human A2780 cells xenografted in athymic nude mouse at 0.6 to 0.9 mg/kg, ip and po administered for 30 days; format: functional, organism-based
Outline: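 Female athymic nude mice, 7–9 weeks, implanted s.c. on right or left flank with 2.5 × 10^6 A2780 cells (ECACC, mycoplasma/rodent-pathogen tested) in 50% Matrigel/50% RPMI 1640; randomized at mean tumor 188 mm3, 10/group. Dosed daily for 30 days IP or by oral gavage in USP saline, 0.2 mL. Tumor volume by caliper (L × W2/2), tumor weight at necropsy, survival, body weight.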

[19] = Chemical stability of the compound in buffer assessed as pseudo-first-order rate constant at 40 degC at pH 7.4 by Arrhenius plot analysis; format: physicochemical
[20] = Half life of the compound in buffer at 25 degC at pH 7.4; format: ADME
Outline: (§4)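 Pseudo-first-order kobsd at each temperature was fitted to an Arrhenius plot, which was extrapolated to 25 and 4 °C. t1/2 and t90 (time for 10% loss) were calculated from the extrapolated kobsd.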

[21] = Chemical stability of the compound in buffer assessed as pseudo-first-order rate constant at 4 degC at pH 7.4 by Arrhenius plot analysis; format: physicochemical; outline: as §4
[22] = Chemical stability of the compound in buffer assessed as compound remaining at pH 6 after 1 hr by HPLC analysis; format: physicochemical; details: read-out: Stability
[23] = Chemical stability of the compound in buffer assessed as compound remaining at pH 9 after 2 hrs by HPLC analysis; format: physicochemical; details: read-out: Stability
[24] = Chemical stability of the compound in buffer assessed as compound remaining at pH 9 after 8 hrs by HPLC analysis; format: physicochemical; details: read-out: Stability
[25] = Chemical stability of the compound in buffer assessed as compound remaining at pH 9 after 24 hrs by HPLC analysis; format: physicochemical; details: read-out: Stability
[26] = Chemical stability of the compound in buffer assessed as compound remaining at pH 2 after 24 hrs by HPLC analysis; format: physicochemical; details: read-out: Stability
[27] = Chemical stability of the compound in buffer assessed as compound remaining at pH 4 after 8 hrs by HPLC analysis; format: physicochemical; details: read-out: Stability
[28] = Second dissociation constant, pKa2 of the compound by 31P NMR analysis
Outline: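 pKa2 derived from the pH dependence of the observed 31P NMR chemical shift across solutions of varying pH, by sigmoidal fit (titration-type curve); at 25 °C.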

[29] = Stability of the compound in simulated gastric fluid assessed as compound remaining after 2 hrs by HPLC analysis
[30] = Chemical stability of the compound in buffer assessed as compound remaining at pH 7.4 after 1 hr by HPLC analysis; format: physicochemical; details: read-out: Stability
[31] = Shelf life of the compound in buffer assessed as time for 10% loss of compound at 25 degC at pH 7.4; format: physicochemical; outline: as §4
[32] = Shelf life of the compound in buffer assessed as time for 10% loss of compound at 4 degC at pH 7.4; format: physicochemical; outline: as §4

CC(C)[C@]12O[C@H]1[C@@H]1O[C@]13[C@]1(O[C@H]1C[C@H]1C4=C(CC[C@@]13C)C(=O)OC4)[C@@H]2OCOP(=O)([O-])[O-].[Na+].[Na+] [MINNELIDE]
Activity [1]: Toxic | Activity [2]: Toxic | remaining at 24 h [3]: 0% | Activity [4]: Active | remaining at 8 h [5]: 100% | Activity [6]: Toxic | Activity [7]: Toxic | Activity [8]: Toxic | Activity [9]: Active | Activity [10]: Active | Activity [11]: Toxic | remaining at 8 h [12]: 94% | remaining at 1 h [13]: 89% | remaining at 2 h [14]: 100% | Activity [15]: Non-toxic | remaining at 1 h [16]: 98% | K [17]: 0.008659 h⁻¹ | Activity [18]: Active | K [19]: 0.000494 h⁻¹ | t1/2 [20]: 0.92 yr | K [21]: 6.5 ×10⁻⁶ /hr | remaining at 1 h [22]: 100% | remaining at 2 h [23]: 100% | remaining at 8 h [24]: 100% | remaining at 24 h [25]: 100% | remaining at 24 h [26]: 83% | remaining at 8 h [27]: 99% | pKa [28]: 6.61 | remaining at 2 h [29]: 85% | remaining at 1 h [30]: 100% | Time [31]: 0.14 yr | Time [32]: 1.9 yr
